These results are taken from ChEMBL document CHEMBL1137702, “Identification of hydrolytically stable and selective P2Y(1) receptor agonists” (Eur J Med Chem, 2009).

Active and inactive are the calls of the source. No cut-off for these calls is given here.

Assay [1] deals with T1, Ectonucleoside triphosphate diphosphohydrolase 8 (Homo sapiens) (UniProt Q5MY95).
T1 sequence (whole entry): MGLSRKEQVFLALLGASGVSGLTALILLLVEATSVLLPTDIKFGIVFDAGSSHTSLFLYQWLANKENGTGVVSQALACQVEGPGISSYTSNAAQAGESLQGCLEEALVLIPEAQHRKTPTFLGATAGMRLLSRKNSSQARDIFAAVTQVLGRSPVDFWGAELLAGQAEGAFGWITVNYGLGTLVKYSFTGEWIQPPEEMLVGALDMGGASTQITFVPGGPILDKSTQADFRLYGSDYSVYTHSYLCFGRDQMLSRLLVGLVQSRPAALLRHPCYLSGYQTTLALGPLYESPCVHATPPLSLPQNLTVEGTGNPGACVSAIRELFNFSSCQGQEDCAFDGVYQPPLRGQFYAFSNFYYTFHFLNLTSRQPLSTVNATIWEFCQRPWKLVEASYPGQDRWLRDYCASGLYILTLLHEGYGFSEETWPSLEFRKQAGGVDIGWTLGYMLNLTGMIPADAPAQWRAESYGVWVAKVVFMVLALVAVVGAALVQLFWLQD
The experiment in a line: Activity of human NTPDase 8 expressed in human 293T cells assessed as drug hydrolysis at 100 uM after 20 mins relative to ATP. It counts as cell-based. More on the design: scale not given: the % may be the effect or the level left. The procedure, abridged:
(§1)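 Human NTPDase1, 2, 3 or 8 in crude extracts of transfected 293T cells, pre-incubated 3 min at 37 °C in Tris-Ringer buffer pH 7.4. […] Untransfected-cell extract activity subtracted.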

In assay [2] the target is T2, Ectonucleoside triphosphate diphosphohydrolase 3 (Homo sapiens) (UniProt O75355).
T2 sequence (whole entry): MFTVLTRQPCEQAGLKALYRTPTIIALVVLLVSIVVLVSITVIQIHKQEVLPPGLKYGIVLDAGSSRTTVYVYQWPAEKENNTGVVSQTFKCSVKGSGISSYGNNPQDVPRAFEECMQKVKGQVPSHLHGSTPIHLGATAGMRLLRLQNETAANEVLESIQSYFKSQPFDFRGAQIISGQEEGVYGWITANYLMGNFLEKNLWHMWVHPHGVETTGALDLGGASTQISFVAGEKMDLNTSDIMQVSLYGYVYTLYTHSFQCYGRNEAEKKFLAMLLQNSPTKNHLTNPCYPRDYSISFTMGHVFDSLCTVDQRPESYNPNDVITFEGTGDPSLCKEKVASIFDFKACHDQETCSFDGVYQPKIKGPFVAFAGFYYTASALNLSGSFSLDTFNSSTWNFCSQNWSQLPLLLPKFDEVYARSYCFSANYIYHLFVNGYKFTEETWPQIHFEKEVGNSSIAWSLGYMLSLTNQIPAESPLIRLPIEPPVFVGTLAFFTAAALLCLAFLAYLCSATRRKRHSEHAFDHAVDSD
Nature of the assay: Activity of human NTPDase 3 expressed in human 293T cells assessed as drug hydrolysis at 100 uM after 20 mins relative to ATP. In kind it is cell-based. Details: scale not given: the % may be the effect or the level left. In a few lines: as §1

In assay [3] the target is T3, Ectonucleotide pyrophosphatase/phosphodiesterase family member 1 (Homo sapiens) (UniProt P22413).
T3 sequence (whole entry): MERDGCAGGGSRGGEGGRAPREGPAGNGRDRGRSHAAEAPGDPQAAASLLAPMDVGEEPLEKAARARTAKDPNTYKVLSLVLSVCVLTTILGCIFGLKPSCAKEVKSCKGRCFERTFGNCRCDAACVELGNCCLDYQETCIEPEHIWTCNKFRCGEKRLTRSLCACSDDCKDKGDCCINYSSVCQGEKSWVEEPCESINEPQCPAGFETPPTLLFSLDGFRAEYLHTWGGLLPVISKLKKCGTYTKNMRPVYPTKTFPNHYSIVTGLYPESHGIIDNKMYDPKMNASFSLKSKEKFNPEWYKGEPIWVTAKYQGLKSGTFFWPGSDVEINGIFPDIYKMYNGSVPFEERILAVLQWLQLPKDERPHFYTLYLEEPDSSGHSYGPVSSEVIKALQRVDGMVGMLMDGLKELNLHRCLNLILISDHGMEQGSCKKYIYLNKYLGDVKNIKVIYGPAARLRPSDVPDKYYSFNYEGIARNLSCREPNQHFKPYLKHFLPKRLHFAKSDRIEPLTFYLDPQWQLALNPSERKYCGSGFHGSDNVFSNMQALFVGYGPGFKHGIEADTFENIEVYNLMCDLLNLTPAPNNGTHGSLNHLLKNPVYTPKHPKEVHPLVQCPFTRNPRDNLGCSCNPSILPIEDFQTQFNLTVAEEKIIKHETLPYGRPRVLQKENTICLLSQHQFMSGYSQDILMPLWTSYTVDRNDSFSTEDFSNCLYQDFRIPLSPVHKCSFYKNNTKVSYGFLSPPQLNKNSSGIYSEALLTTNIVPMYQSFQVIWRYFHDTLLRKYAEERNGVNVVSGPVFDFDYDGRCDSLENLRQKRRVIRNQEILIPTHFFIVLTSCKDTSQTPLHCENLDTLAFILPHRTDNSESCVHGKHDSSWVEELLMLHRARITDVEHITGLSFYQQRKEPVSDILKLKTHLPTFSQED
The experiment in a line: Inhibition of human NPP1 expressed in human 293T cells. It counts as cell-based.

For assay [4], the target named is T4, Ectonucleoside triphosphate diphosphohydrolase 1 (Homo sapiens) (UniProt P49961).
T4 sequence (whole entry): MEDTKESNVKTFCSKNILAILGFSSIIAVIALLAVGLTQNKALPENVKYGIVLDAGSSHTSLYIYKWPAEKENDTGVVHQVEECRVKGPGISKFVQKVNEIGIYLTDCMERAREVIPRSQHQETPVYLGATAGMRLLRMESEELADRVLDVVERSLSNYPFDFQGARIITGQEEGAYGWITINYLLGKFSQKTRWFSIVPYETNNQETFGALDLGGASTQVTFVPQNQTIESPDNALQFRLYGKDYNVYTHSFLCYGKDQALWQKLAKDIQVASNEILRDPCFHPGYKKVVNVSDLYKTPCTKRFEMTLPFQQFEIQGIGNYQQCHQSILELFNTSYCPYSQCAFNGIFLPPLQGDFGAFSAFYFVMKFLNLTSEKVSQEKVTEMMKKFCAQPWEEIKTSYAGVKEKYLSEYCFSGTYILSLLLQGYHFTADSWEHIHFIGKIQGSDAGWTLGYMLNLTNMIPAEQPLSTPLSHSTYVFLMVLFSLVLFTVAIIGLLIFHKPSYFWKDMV
The experiment in a line: Inhibition of human NTPDase 1 expressed in human 293T cells. In kind it is cell-based.

Assay [5] concerns the target T2, Ectonucleoside triphosphate diphosphohydrolase 3 (Homo sapiens). The experiment in a line: Inhibition of human NTPDase 3 expressed in human 293T cells. In kind it is cell-based.
Assay [6] deals with P2Y purinoceptor 2 (Homo sapiens, UniProt P41231). Nature of the assay: Antagonist activity at human P2Y2 receptor expressed in human 1321N1 cells assessed as inhibition of UTP-induced increase in intracellular calcium concentration by dual-excitation spectrofluorimetric analysis. It counts as functional, cell-based. The procedure, abridged: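 Fura-2-loaded suspensions of stably transfected 1321N1 cells were assayed at 37 °C in HEPES-buffered saline pH 7.4 with 1 mM Ca2+ and Mg2+. […] [Ca2+]i was read by dual-excitation spectrofluorometry.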
In general terms: A change in cytosolic calcium serves as a functional read-out for many receptors and channels.

Chain of P2Y purinoceptor 2 (P41231 whole entry): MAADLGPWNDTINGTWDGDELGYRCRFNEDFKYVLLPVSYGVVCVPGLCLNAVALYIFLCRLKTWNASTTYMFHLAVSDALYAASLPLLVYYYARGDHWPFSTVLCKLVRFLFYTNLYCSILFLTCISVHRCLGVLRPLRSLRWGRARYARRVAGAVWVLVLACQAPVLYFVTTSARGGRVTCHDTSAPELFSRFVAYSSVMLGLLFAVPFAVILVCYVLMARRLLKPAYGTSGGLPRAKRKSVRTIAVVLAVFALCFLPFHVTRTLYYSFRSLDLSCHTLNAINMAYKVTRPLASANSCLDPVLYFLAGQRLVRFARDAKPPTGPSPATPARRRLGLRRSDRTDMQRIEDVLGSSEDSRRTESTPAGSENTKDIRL

Regarding `CSc1nc(N)c2ncn([C@@H]3O[C@H](COP(=O)(O)OP(=O)(O)CP(=O)(O)O)[C@@H](O)[C@H]3O)c2n1`, the Activity in assay [1] and in assay [2] was 7% each time. Also, the outcome in assay [3], in assay [4], in assay [5] and in assay [6] was inactive.
On to `BP(=O)(OC[C@H]1O[C@@H](n2cnc3c(N)ncnc32)[C@H](O)[C@@H]1O)OP(=O)(O)CP(=O)(O)O` (stereo not given in full), for which the Activity amounted to 2% in assay [1] and 0% in assay [2]. For the same molecule, the outcome in assay [3], in assay [4], in assay [5] and in assay [6] was inactive.
With `BP(=O)(OC[C@H]1O[C@@H](n2cnc3c(N)nc(SC)nc32)[C@H](O)[C@@H]1O)OP(=O)(O)CP(=O)(O)O` (single isomer, unassigned; diastereomer A), the Activity in assay [1] turned out to be 4%; in assay [2], 2%. The result in assay [3], in assay [4], in assay [5] and in assay [6] was inactive.
For `BP(=O)(OC[C@H]1O[C@@H](n2cnc3c(N)nc(SC)nc32)[C@H](O)[C@@H]1O)OP(=O)(O)CP(=O)(O)O` (single isomer, unassigned; diastereomer B), the Activity was 3% in assay [1] and 2% in assay [2]. In addition, the result in assay [3], in assay [4], in assay [5] and in assay [6] was inactive.
For `BP(=O)(OC[C@H]1O[C@@H](n2cnc3c(N)ncnc32)[C@H](O)[C@@H]1O)OP(=O)(O)CP(=O)(O)O` (single isomer, unassigned; diastereomer B), the Activity was less than 1% in assay [1] and 6% in assay [2]. For the same molecule, the outcome in assay [3], in assay [4], in assay [5] and in assay [6] was inactive.
